Bioassay records: PubChem BioAssay, The Scripps Research Institute Molecular Screening Center
HCV NS3 hel inh: inhibitors of HCV NS3 helicase, primary screen, biochemical, Cy5 molecular beacon fluorescence | inhibition, % at 10.9 µM | AID 1800, 2009 | Hepatitis C virus NS3 helicase | NS3 helicase DNA unwinding | 290,000 compounds, 0.56% hits;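 active = inhibition above the mean of all tested compounds plus 3 SD, set per campaign, cut at about 35% in these data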;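 also: 0% = DMSO wells and 100% = thioflavine S control wells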
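assay system = NS3 helicase fragment of HCV | buffer or medium = MOPS pH 6.5, MgCl2, DTT, Tween20, BSA | timing = 60 min unwinding reaction at 25 °C after ATP addition | signal = Cy5 beacon fluorescence read at start and 1 h | read-out basis = % inhibition of unwinding | control set = low DMSO, high thioflavine S at 110 µM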
ZTA DNA inh: counter-screen for EBNA-1 inhibitors: inhibitors of Epstein-Barr virus ZTA | ZTA-DNA binding, fluorescence polarization | inhibition, % at 11 µM | 320,000 compounds, 0.15% hits | AID 2234; in the data active = inhibition above about 33%
Target sequence (P03206 whole entry, looked up): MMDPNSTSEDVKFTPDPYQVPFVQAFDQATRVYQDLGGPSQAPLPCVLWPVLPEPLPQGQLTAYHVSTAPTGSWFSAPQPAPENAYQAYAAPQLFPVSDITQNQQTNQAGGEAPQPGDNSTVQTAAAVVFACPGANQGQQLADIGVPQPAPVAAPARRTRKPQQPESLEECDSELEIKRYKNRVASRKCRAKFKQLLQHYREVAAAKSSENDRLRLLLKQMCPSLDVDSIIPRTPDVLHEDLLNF
HCV core dimer: inhibitors of HCV core protein dimerization, primary screen, biochemical, TR-FRET, high-throughput | inhibition, % at 5 µM | 300,000 compounds, 0.33% hits | TR-FRET GST/Flag-core106 dimerization, 1536-well;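 active = inhibition above the mean of all tested compounds plus 3 SD, set per screening campaign, cut at about 45% in these data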
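System: GST/Flag-tagged HCV core106 proteins. Incubation: compound-protein-antibody incubation 4 h at 22.5 °C. Technique: HTRF with 340 nm excitation, 617/671 nm emission. Medium: KF-containing HEPES buffer, pH 7.45, DTT, CHAPS, BSA. Read-out: inhibition (%) from 671 over 617 nm ratio. Also added: Eu(K)-anti-GST 90 ng/mL plus XL665-anti-Flag 1 µg/mL.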
PP1 inh: PP1-alpha phosphatase inhibitors, primary screen, counter-screen for PP5 inhibitor project, biochemical, fluorescence, OMFP substrate, single point; Serine/threonine-protein phosphatase PP1-alpha catalytic subunit (Homo sapiens), P62136; purified PP1alpha; inhibition, % at 6.7 µM; 320,000 compounds, 0.9% hits; AID 2235, 2010;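 active = inhibition above the mean inhibition of all tested compounds plus 3 SD, computed separately for each screening campaign, cut at about 15% in these data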
Target sequence (P62136 whole entry, looked up): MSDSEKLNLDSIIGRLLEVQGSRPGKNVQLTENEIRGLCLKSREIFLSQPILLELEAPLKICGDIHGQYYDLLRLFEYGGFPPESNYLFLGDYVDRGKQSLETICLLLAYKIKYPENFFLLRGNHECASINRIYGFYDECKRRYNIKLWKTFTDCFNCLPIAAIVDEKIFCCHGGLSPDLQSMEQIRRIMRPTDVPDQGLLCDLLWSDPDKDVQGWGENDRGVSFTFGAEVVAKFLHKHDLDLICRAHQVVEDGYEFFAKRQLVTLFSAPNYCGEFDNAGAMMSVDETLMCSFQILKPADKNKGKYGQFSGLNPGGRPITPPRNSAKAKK
EBNA-1 inhibitor: EBNA-1 DNA-binding inhibitors, primary screen, biochemical, fluorescence polarization; 300,000 compounds, 0.34% hits; inhibition, % at 14.8 µM; AID 1950, 2009; in the data active = inhibition above about 28%
NS3 hel confirm: HCV NS3 helicase inhibitors, retest, confirmation, biochemical, Cy5 molecular beacon fluorescence, triplicate. shares compounds with HCV NS3 hel inh. NS3 helicase DNA unwinding. inhibition, % at 10.9 µM. 1,600 compounds, 31% hits. AID 1943, 2009;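 active = inhibition above the mean of all tested compounds plus 3 SD, cutoff set per campaign, cut at about 36% in these data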
DNA FID counter: compounds displacing fluorescent DNA intercalator, artefact control for HCV NS3 helicase inhibitor project, biochemical, FID fluorescence, triplicate | shares compounds with HCV NS3 hel inh | DNA fluorescent intercalator displacement | inhibition, % at 7.9 µM | 1,600 compounds, 4% hits | AID 1945, 2009; in the data active = inhibition above about 37%;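 also: 0% = vehicle and 100% = reference compound; higher means more displacement of ethidium bromide from the DNA hairpin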
DNA FID DR: compounds displacing fluorescent intercalator from DNA, dose response, counter-screen for HCV NS3 helicase inhibitor project, biochemical, fluorescence. shares compounds with HCV NS3 hel inh. fluorescent intercalator displacement from DNA. IC50, µM. 120 tested, under 10 active. AID 2172, 2009; call rule not given here
* marks the source's active call; other numbers are inactive results; . = no result given. This is a sample that favours compounds with a hit; in the whole collection about 1.9% have one here.

SMILES	HCV NS3 hel inh	ZTA DNA inh	HCV core dimer	PP1 inh	EBNA-1 inhibitor	NS3 hel confirm	DNA FID counter	others
COc1ccccc1N1CCN(C(=O)C2CCC(CNS(=O)(=O)c3ccc(NC(C)=O)cc3)CC2)CC1 (stereo not given)	-6.6	.	.	.	.	.	.
CCOc1ccc(-n2nc3cc(C)c(N)cc3n2)cc1	63.3*	3.1	22.8	0.8	2.3	-9.2	-0.1
Nc1cc(OC(=O)c2cccs2)nn1S(=O)(=O)c1ccc(F)cc1	-1.6	-10.1	0.1	-4.1	-8.9	.	.
COc1ccccc1CCNC(=O)CSc1ccc(-c2cccs2)nn1	44.5*	12.8	4.6	-3.0	7.3	-10.4	-14.1
COc1ccc(C(=O)Nc2ccccc2C(=O)O)cc1Cl	39.1*	-15.2	-4.6	-3.1	-11.9	30.4	8.8
CC(C)N(Cc1ccccc1)C(=O)CN1C(=O)NC2(CCCC2)C1=O	.	5.3	.	-0.2	.	.	.
CCC(C)NC(=O)[C@H]1N2C(=O)c3c(ccc(OC)c3OC)C2SC1(C)C (stereo not given in full)	-8.3	-7.6	5.6	-1.0	3.1	.	.
CCOC(=O)[C@H]1[C@H]2COc3ccc(OC)cc3[C@@H]2N2C(=O)[C@H](C)NC(=O)[C@@]12C	.	-5.0	.	-2.4	.	.	.
NC(=O)C1CC(=O)N(c2ccc(OCc3ccccc3Cl)cc2)C1 (stereo not given)	8.2	-5.3	-1.1	-5.6	2.9	.	.
COCCNC(=O)C(=O)NNS(=O)(=O)c1ccc2ccccc2c1	11.0	5.1	-4.2	-4.9	-17.0	.	.
Cc1ccc(C(=O)Nc2ccc(Cc3ccncc3)cc2)cc1[N+](=O)[O-]	-4.6	-3.3	-3.2	-0.5	-9.7	.	.
NS(=O)(=O)c1ccc(N2C(=O)C(=O)/C(=C(/O)c3ccccc3)C2c2ccc(Cl)cc2)cc1 (stereo not given)	40.8*	-1.1	4.4	9.6	-0.3	10.9	-11.3
CCCc1nc2sc3ccccc3c(=O)c2c(=O)n1Cc1ccco1	46.4*	.	.	.	.	4.1	-8.7
Cc1nn(CCc2nc(-c3ccco3)cs2)c2[nH]c(=O)cc(C(F)(F)F)c12	46.0*	-1.4	14.8	-3.4	8.1	71.5*	-11.2
Cc1ccc(C)c(/C=C/C(=O)c2ccccc(=O)c2O)c1	38.5*	3.4	4.9	13.9	-1.1	77.1*	16.3	DNA FID DR=>79.4
CCCCOc1ccc(N2C(=O)CC(N(O)c3ccccc3)C2=O)cc1 (stereo not given)	37.2*	-5.1	8.9	6.1	4.7	-2.0	13.3
C=CCSC1=N/C(=C\C=C\c2ccco2)C(=O)S1	41.7*	15.5	64.7*	9.0	4.0	50.4*	19.4	DNA FID DR=>79.4
O=C(NC(Cc1ccccc1)C(=O)O)/C(=C\c1ccco1)NC(=O)c1ccccc1 (stereo not given)	36.5*	2.7	-0.9	-2.7	6.9	54.1*	-16.7
COc1ccc(-c2c(-c3cccc(C)c3)oc3ccc(-c4ccc5c(c4)OCO5)cc23)cn1	.	-2.7	-14.8	-1.9	20.3	.	.
O=C(NC1CCCc2ccccc21)c1cccc(S(=O)(=O)N2CCOCC2)c1 (stereo not given)	-0.1	5.7	10.2	-0.9	1.9	.	.
CS(=O)(=O)N1CCN(c2ccc(NC(=O)c3ccccc3)cc2)CC1	16.4	4.6	-2.9	-4.2	0.8	.	.
CC(C)c1nc2sc3c(=S)nc[nH]c3c2c2c1CCC2	6.2	0.8	43.3	-2.4	-2.5	.	.
CN1/C(=C\C=N\O)C(C)(C)c2ccccc21	-8.8	0.9	-2.9	-3.1	0.1	.	.
O=C(O)c1cccc(S(=O)(=O)N2CCCC(c3nc4c(nnn4Cc4ccc(F)cc4)c(=O)[nH]3)C2)c1 (stereo not given)	39.5*	8.7	0.7	9.7	-10.5	-1.0	-25.2
CC(Sc1nnc(-c2cccnc2)o1)C(=O)NC1CCCC1 (stereo not given)	.	-5.1	.	1.4	.	.	.
SMILES	HCV NS3 hel inh	ZTA DNA inh	HCV core dimer	PP1 inh	EBNA-1 inhibitor	NS3 hel confirm	DNA FID counter	others
O=C(CCCn1c(=O)c2cccn2c2cccnc21)N1CCN(c2ccccc2F)CC1	6.4	9.3	-1.9	0.4	-2.8	.	.
O=C(O)CN1C(=O)/C(=C\c2ccccc2OCc2ccc(Cl)cc2)SC1=S	42.6*	18.0	15.2	11.8	0.9	69.9*	32.6
COc1ccccc1NC(=O)CN1C(=O)C2(OCCCO2)c2ccccc21	5.1	5.6	1.2	-1.8	-9.2	.	.
Cn1ncc2c(N3CCC(Cc4ccccc4)CC3)ncnc21	-9.3	10.4	1.2	2.8	-1.8	.	.
COC(=O)C1=NN(C(=O)c2ccc(Cl)cc2)C(O)(c2ccccc2)C1 (stereo not given)	43.8*	6.1	-0.7	1.5	12.8	-5.8	-9.8
O=C(NNC1CC(=O)N(c2ccccc2)C1=O)c1ccco1 (stereo not given)	-7.2	1.9	0.9	-0.6	6.3	.	.
Cc1ccc(-c2ccc(C3C(C#N)=C(N)Oc4n[nH]c(C)c43)o2)cc1 (stereo not given)	39.8*	4.5	-1.1	3.4	3.8	-24.8	8.5
Cc1ccc([N+](=O)[O-])cc1NC(=O)CSc1nnc(C)n1CC1CCCO1 (stereo not given)	-0.9	-7.5	8.1	-0.6	-4.7	.	.
CNc1ccc(Br)cc(C(=O)/C=C/c2cc(OC)ccc2OC)c1=O	40.5*	3.1	24.3	6.1	0.6	61.0*	-9.4	DNA FID DR=>79.4
O=S(=O)(Nc1ncnc2sc3c(c12)CCC3)c1cc(F)ccc1F	10.0	2.7	3.1	-4.3	-3.6	.	.
CC(Nc1cccnc1)=C(C#N)C#N	-0.8	4.7	-3.9	-0.8	-17.1	.	.
O=C(COC(=O)CCc1nc2ccccc2s1)Nc1nc(-c2ccccc2)cs1	-5.3	-6.8	11.5	1.1	-3.0	.	.
O=C1C2C3CCC(O3)C2C(=O)N1c1cccc(O)c1 (stereo not given)	5.3	-26.1	-11.7	1.7	-10.4	.	.
O=C(CN1C(=O)C2CC=CCC2C1=O)NCC1COc2ccccc2O1 (stereo not given)	85.2*	2.0	-4.6	-3.3	-7.3	-18.6	6.4
Cc1ccc(-n2sc3ccccc3c2=O)cc1S(=O)(=O)N1CCCCC1	46.8*	1.7	24.4	0.7	5.3	21.5	-29.3
